Measurements gathered from unrelated publications.
Protocols differ between the studies behind these lines.
Target: Dual specificity protein kinase TTK (TTK, Homo sapiens, UniProt P33981)
Sequence (P33981 1-857, as in one of the studies): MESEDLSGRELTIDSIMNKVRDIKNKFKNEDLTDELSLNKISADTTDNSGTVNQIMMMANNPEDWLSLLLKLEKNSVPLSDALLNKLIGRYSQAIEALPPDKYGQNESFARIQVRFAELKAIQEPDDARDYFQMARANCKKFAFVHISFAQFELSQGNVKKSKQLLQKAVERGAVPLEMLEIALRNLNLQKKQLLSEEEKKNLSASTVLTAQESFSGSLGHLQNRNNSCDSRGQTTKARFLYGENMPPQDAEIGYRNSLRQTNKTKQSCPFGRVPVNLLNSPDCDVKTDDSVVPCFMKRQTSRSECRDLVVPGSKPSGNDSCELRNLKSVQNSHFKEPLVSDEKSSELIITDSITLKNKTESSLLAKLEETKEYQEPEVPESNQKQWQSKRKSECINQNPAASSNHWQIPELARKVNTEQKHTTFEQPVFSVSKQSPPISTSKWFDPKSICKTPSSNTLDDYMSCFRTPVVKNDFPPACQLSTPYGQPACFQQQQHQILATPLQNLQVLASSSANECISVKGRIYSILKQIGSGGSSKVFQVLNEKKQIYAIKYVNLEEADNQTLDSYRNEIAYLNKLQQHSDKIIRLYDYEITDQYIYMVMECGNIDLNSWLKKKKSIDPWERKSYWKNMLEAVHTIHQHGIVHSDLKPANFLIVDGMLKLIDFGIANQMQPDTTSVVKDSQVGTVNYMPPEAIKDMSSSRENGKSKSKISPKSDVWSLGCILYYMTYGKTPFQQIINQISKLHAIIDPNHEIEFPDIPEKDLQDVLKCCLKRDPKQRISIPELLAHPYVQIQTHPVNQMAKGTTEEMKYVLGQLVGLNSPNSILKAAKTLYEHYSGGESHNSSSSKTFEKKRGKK

CN(C)c1ncc(F)c(-c2cnn3ncccc23)n1 has a remaining binding of 66% (binding; 1 µM).
For CNC(=O)[C@@H]1CC[C@@H](n2c(-c3ccc4cnccc4c3)nc3ccc(C(=O)NCc4cccc(C(N)=O)c4)cc32)C1, the remaining binding was 100% (binding; competition with immobilised ligand; 1 µM).
N[C@H]1CCN(c2nccc(-c3cnn4ncccc34)n2)C1 gave a remaining binding of 93% (binding; 1 µM).
For O=C(c1ccc(Nc2nccc(-c3cc4ccccc4s3)n2)cc1)N1CCC(N2CCCC2)CC1, the remaining binding was 57% (binding; competition with immobilised ligand; 1 µM).
For O=C(NCC1CCOCC1)c1n[nH]cc1NC(=O)c1c(F)cccc1F, the remaining binding was 84% (binding; competition with immobilised ligand; 1 µM).
FC(F)(F)Oc1cccc(-c2cnc3ccc(-c4ccncc4)nn23)c1 gave a remaining binding of 53% (binding; competition with immobilised ligand; 5 µM).
The remaining binding of COc1cnc(Nc2cccc(S(N)(=O)=O)c2)nc1N1CCN(c2ccccc2)CC1 is reported as 83% (binding; competition with immobilised ligand; 1 µM).
The remaining binding of CSc1cccnc1N1CCN(Cc2nc3ccccc3[nH]2)CC1 is reported as 98% (cell-free assay; competition with immobilised ligand; 1 µM).
The remaining binding of O=C(c1ccc(Nc2ncc(Cl)c(-c3ccc(Cl)s3)n2)cc1)N1CCC(N2CCCC2)CC1 is reported as 26% (binding; competition with immobilised ligand; 1 µM).
For CN(c1nccc(-c2cnn3ncccc23)n1)C1CC1, the remaining binding was 69% (binding; 1 µM).
NS(=O)(=O)c1cc(NC(=O)Cc2ccccc2)ccc1Oc1cccc(Cl)c1 has a remaining binding of 91% (cell-free assay; competition with immobilised ligand; 1 µM).
CN(CCCC(F)(F)F)c1nccc(-c2cnn3ncccc23)n1 has a remaining binding of 64% (binding; 1 µM).
CC1=C(C#N)C(c2ccc3c(c2)c(NC(=O)c2ccccc2C)nn3C)C(C#N)=C(C)N1 gave a remaining binding of 82% (cell-free assay; competition with immobilised ligand; 1 µM).
The remaining binding of C[C@@H]1CCN(c2nccc(-c3cnn4ncccc34)n2)C1 is reported as 46% (binding; 1 µM).
With CNC(=O)Nc1ccc2c(c1)CC[C@@]21OC(=O)N(CC(=O)N(Cc2ccc(F)cc2)[C@@H](C)C(F)(F)F)C1=O the remaining binding was 100% (cell-free assay; competition with immobilised ligand; 1 µM).
c1cncc(-c2cccc(Nc3nccc(NC4CCCCC4)n3)c2)c1 gave a remaining binding of 30% (binding; competition with immobilised ligand; 10 µM).
For CCOC(=O)c1cc2cc(-c3cc(C(=O)NCc4ccc(C(=O)O)cc4)nn3C)ccc2[nH]1, the remaining binding was 93% (cell-free assay; competition with immobilised ligand; 0.1 µM).
With Cc1cnn2ncc(-c3ccnc(N(C)C)n3)c2c1 the remaining binding was 100% (binding; 1 µM).
The remaining binding of CO[C@@H](C)c1c(Nc2ccc([C@H](N(C)C(=O)C3CCS(=O)(=O)CC3)C(F)(F)F)cc2)cnc2cc(Cl)nn12 is reported as 77% (cell-free assay; competition with immobilised ligand; 1 µM).
For O=C(NCCCN1CCOCC1)c1ccc(Nc2nccc(-c3cc4ccccc4s3)n2)cc1, the remaining binding was 72% (binding; competition with immobilised ligand; 1 µM).
